In the EternaBench riboswitch data:

Key:
[1] = tested on: MS2 coat protein; test: apparent Kd, MS2 coat protein; higher = weaker binding; RNA-MaP array; tryptophan 2.4 mM where present
Outline: (§1)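 Designs were transcribed by stalled E. coli RNA polymerase on Illumina sequencing-chip clusters. They were titrated with SNAP-549-labelled MS2 coat protein from 0.7 or 1.5 nM, doubling to 3 µM, without and then with constant ligand. Buffer: 100 mM Tris-HCl pH 7.5, 80 mM KCl, 4 mM MgCl2, BSA, DTT, yeast tRNA, Tween-20. Green signal was normalised to red-channel RNA signal and control-cluster median Fmax. Apparent Kd is the median of filtered per-cluster binding-curve fits.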

[2] = tested on: MS2 coat protein; test: apparent Kd, MS2 coat protein; higher = weaker binding; RNA-MaP array; theophylline 2 mM where present
Outline: as §1

[3] = designed as: OFF switch for tryptophan, no ligand
[4] = ligand present: tryptophan, designed as: OFF switch for tryptophan
[5] = designed as: ON switch for tryptophan, no ligand
[6] = ligand present: tryptophan, designed as: ON switch for tryptophan
[7] = designed as: ON switch for theophylline, no ligand
[8] = ligand present: theophylline, designed as: ON switch for theophylline
[9] = designed as: OFF switch for theophylline, no ligand
[10] = ligand present: theophylline, designed as: OFF switch for theophylline

## UCUUUUUUCUUUUCUUCUUUCGGUUCUUUUCGAGGACCGGUACGGCCGCCACUCGAAACAUGAGGAUCACCCAUGUUUUGGUUUU
[1]; [3]
  apparent Kd: 11.9 nM
[1]; [4]
  apparent Kd: 17.5 nM

## AAAGAUCGGAAACGAUCGGCGGCUUGGGCGCGAGGACCGGUACGGCCGCCACUCGGGAAACAUGAGGAUCACCCAUGUUGCUAGC
[1]; [3]
  apparent Kd: 13.7 nM
[1]; [4]
  apparent Kd: 15.2 nM

## AGAUUCGACACGGCCGCCACUCGUGCCGGAUUACCGAGUGUCGAACAUGAGGAUCACCCAUGUACGAGGACCGGGUGUUGAGUCU
[1]; [3]
  apparent Kd: 37.7 nM
[1]; [4]
  apparent Kd: 262 nM

## CCAUAAGUACCGGUCCUCAGAUCCUCAUGACGAGGACCGGUACGGCCGCCACUCGAAACAUGAGGAUCACCCAUGUAAUAAUAUC
[1]; [3]
  apparent Kd: 30.6 nM
[1]; [4]
  apparent Kd: 24.6 nM

## UUUAAAUAGACGGCCGCCACUGGAAUUAAUACAUGAGGAUCACCCAUGUAGAGAGAAUAAUAAUACAGGACCGGGUCUUCAUGAA
[1]; [5]
  apparent Kd: 31.4 nM
[1]; [6]
  apparent Kd: 12.5 nM

## AGCACUGUGACGGCCGCCACUACAUAUAGGGUGGUCAGGUUCAUAAUACAUGAGGAUCACCCAUGUAGGACCGGGUCUCAGUGCA
[1]; [3]
  apparent Kd: 12.5 nM
[1]; [4]
  apparent Kd: 14.4 nM

## UAUCUACAUAUAUAGGUUAUUCGAUUAUUUCGAGGACCGGUACGGCCGCCACUCGUUAACAUAUACAUGAGGAUCACCCAUGUUA
[1]; [5]
  apparent Kd: 15.4 nM
[1]; [6]
  apparent Kd: 14.5 nM

## CCGCACAUGAGGAUCACCCAUGUCCGGGUUCGAGGACCGGUACGGCCGCCACUCGGACAUGUGCGCCCUUCAUGCACUGUAUAAA
[1]; [5]
  apparent Kd: 129 nM
[1]; [6]
  apparent Kd: 60.9 nM

## GUCCUAAGGUCGGCCGCCACUGUAGAGUGUGAGCCAUCACAUGAGGAUCACCCAUGUUGUUGCUAUAGGACCGGGAUUGUAGGAC
[1]; [3]
  apparent Kd: 12 nM
[1]; [4]
  apparent Kd: 16.4 nM

## GAUAUGGAAACAUGUCAGAUCCUUACCGGUCGAGGACCGGUACGGCCGCCACUCGCAAAUAUUGUACAUGAGGAUCACCCAUGUA
[1]; [3]
  apparent Kd: 13.1 nM
[1]; [4]
  apparent Kd: 13.6 nM

## UCGAAUGCGGCGGCCGCCACUCGCGGAUAACGAUAGCUUAACAUGAGGAUCACCCAUGUGUCAUGGAGGACCGGGCCCAUACCGU
[1]; [5]
  apparent Kd: 22.7 nM
[1]; [6]
  apparent Kd: 21.1 nM

## AGAUUCGACACGGCCGCCACUUGUGGUGGAUUAUCCAGUGUCGAACAUGAGGAUCACCCAUGUACAAGGACCGGGUGUUGAGUCU
[1]; [3]
  apparent Kd: 90.4 nM
[1]; [4]
  apparent Kd: 282 nM

## CGACACAUGAGGAUCACCCAUGUAAUGACGCGAGGACCGGUACGGCCGCCACUCGCAUGCCAAUGAGCGCAUGCGGCCUGGGUAU
[1]; [3]
  apparent Kd: 18.1 nM
[1]; [4]
  apparent Kd: 14.5 nM

## UGUAUGUGAUUUGAUACCAGAUCAGCUGGUUAUACAUGAGGAUCACCCAUGUUACUUUGGGUCCCUUGGCAGCAAAUCGCAUACU
[2]; [7]
  apparent Kd: 487 nM
[2]; [8]
  apparent Kd: 28.4 nM

## UGACAUUGCUCAGAUACCAGACAUGAGGAUCACCCAUGUGCCAACGUACAAAUAAUAAAUGUCCCUUGGCAGCUGAGCAAUGUCU
[2]; [9]
  apparent Kd: 11.4 nM
[2]; [10]
  apparent Kd: 35 nM

## ACAUGAGGAUCACCCAUGUUCCUCAUUGAUACCAGUGAAUUUAGACGCCCUUGGCAGCGAGUUUUUUUAUAAGUUUUUUUUUUUU
[2]; [9]
  apparent Kd: 665 nM
[2]; [10]
  apparent Kd: 1160 nM

## AUGUCGUUGAAUAUAGCGGCUUGGUGUGAUACCAGAAUGAUCUAAUUCCCUUGGCAGCAUUACAUGAGGAUCACCCAUGUUCAGG
[2]; [7]
  apparent Kd: 24 nM
[2]; [8]
  apparent Kd: 23.9 nM

## GGCUAGUGCAUCGAUACCAGCUACAUGAGGAUCACCCAUGUAGGAAGGGUGGUACUCGAUAGCCCUUGGCAGCGAACACCUCCGG
[2]; [9]
  apparent Kd: 16.1 nM
[2]; [10]
  apparent Kd: 31.4 nM

## ACAUGAGGGAUGGAUACCAGCGACAUGAGGAUCACCCAUGUAUGAGGAUCAGCCAUGUUAUGCCCUUGGCAGCCACGAACAUCAG
[2]; [9]
  apparent Kd: 26.6 nM
[2]; [10]
  apparent Kd: 226 nM

## AUCGUACCUGGUGAUACCAGCAAUUGCUCGUGACAUGAGGAUCACCCAUGUGGCCAGUGAUGCCCUUGGCAGCAUGGUCGGUGCA
[2]; [7]
  apparent Kd: 164 nM
[2]; [8]
  apparent Kd: 89.3 nM

## CUCGAGUUAUGAGAUACCAGACUAUAGUUUACAUGAGGAUCACCCAUGUUAUGGGUGGUAGUCCCUUGGCAGCUCAUAUGUUUAA
[2]; [9]
  apparent Kd: 225 nM
[2]; [10]
  apparent Kd: 812 nM

## AGACAUGAGGAUCACCCAUGUAGCAUGGAUACCAGAUCCAGAUUUAUCCCUUGGCAGCUGUGGUACAGUGAUGGAUUGCUCCUAG
[2]; [9]
  apparent Kd: 79 nM
[2]; [10]
  apparent Kd: 122 nM

## GGAAUUAAGACUGAUACCAGUCAAGAUAAUCAUAAGAAUAAACAUGAGGAUCACCCAUGUGACCCUUGGCAGCAGACUAAUACCG
[2]; [7]
  apparent Kd: 31 nM
[2]; [8]
  apparent Kd: 29.6 nM

## ACAUGAAGAACAGCGGUGGGCGCGCUCGAUACCAGUACUUUGAUAUACCCUUGGCAGCGACAUGAGGAUCACCCAUGUGAGAUGA
[2]; [9]
  apparent Kd: 18.7 nM
[2]; [10]
  apparent Kd: 27.2 nM

## CCUCAUGUGGUGCUGCACAUGAGAGGUGAUACCAGCAUCGAAAGAUGCCCUUGGCAGCACCAACAUGAGGAUCACCCAUGUAAUA
[2]; [7]
  apparent Kd: 57.4 nM
[2]; [8]
  apparent Kd: 135 nM

## AUACCUAAUGUUACGUUUUCCUUUUCAGAUACCAGACUUUACGUUGUCCCUUGGCAGCUGUAUUACAUGAGGAUCACCCAUGUUG
[2]; [7]
  apparent Kd: 22 nM
[2]; [8]
  apparent Kd: 29.7 nM

## AGUACUCGAACGGAUACCAGCCGGACAUGAGGAUCACCCAUGUCCUACCAUGGUUCGGUUGGCCCUUGGCAGCCGUUCGUGUACA
[2]; [7]
  apparent Kd: 225 nM
[2]; [8]
  apparent Kd: 20.2 nM

## UCGUGAGUUUCGGAUACCAGUGUUGUCGAUACAUGAGGAUCACCCAUGUUAGAGGAUGUACACCCUUGGCAGCCGGCUGUGGCGG
[2]; [7]
  apparent Kd: 18.6 nM
[2]; [8]
  apparent Kd: 11.3 nM

## CGACUACAGCGUGAUACCAGUGACAGAUACCAGUCUAGACAUGAGGAUCACCCAUGUACGCGCCCUUGGCAGCACACUAGAUCGA
[2]; [7]
  apparent Kd: 89.4 nM
[2]; [8]
  apparent Kd: 49.9 nM

## GACAUGAGGAUAGAUACCAGCGACAUGAGGAUCACAUGAGGAUCACCCAUGUGUAGUAUACGCCCUUGGCAGCUAACAUGAGGAU
[2]; [7]
  apparent Kd: 108 nM
[2]; [8]
  apparent Kd: 94 nM

## AUAAGUAAGUUUUCGUGUUUUAUUACAGAUACCAGACUAUACGUUGUCCCUUGGCAGCUGGAUUACAUGAGGAUCACCCAUGUUG
[2]; [9]
  apparent Kd: 24.5 nM
[2]; [10]
  apparent Kd: 54.3 nM

## GCACCAGGUACGGAUACCAGACUCUGCCGAUUGGGUGAACAUGAGGAUCACCCAUGUUAGGUCCCUUGGCAGCCGUACCUGGUGC
[2]; [9]
  apparent Kd: 28.3 nM
[2]; [10]
  apparent Kd: 487 nM

## UCGUGUAUAACGGAUACCAGUGAGAAGGAUACAUGAGGAUCACCCAUGUGAGUUGAUGUACACCCUUGGCAGCUGUAUAUAUCUA
[2]; [7]
  apparent Kd: 75.5 nM
[2]; [8]
  apparent Kd: 49.6 nM

## UGUAACAUGAGGAUCACCCAUGUAAGUGAUACCAGAUAAGUAGUAGUCCCUUGGCAGCAUAUUGGGCAAGUGUAUAGUCUAUACG
[2]; [7]
  apparent Kd: 49.8 nM
[2]; [8]
  apparent Kd: 53.5 nM

## UGUAUGUGAUCUGAUACCAGUCCCUUGGCAGCAACAUGAGGAUCACCCAUGUAGAUACCAGACCCUUGGCAGCAGAUCGCAUACU
[2]; [7]
  apparent Kd: 9.06 nM
[2]; [8]
  apparent Kd: 8.27 nM

## CAGAACAUGAGGAUCACCCAUGUCAGGGAUACCAGCUCAGACAUGGGCCCUUGGCAGCUCUGUGGCUGACGAAAGUCAGCAUCUG
[2]; [7]
  apparent Kd: 60.8 nM
[2]; [8]
  apparent Kd: 185 nM

## GAUGAUAUUGCAGAUACCAGACACAUGAGGAUCACCCAUGUCGCUGAGUUGCUGGAUCGUGUCCCUUGGCAGCUGCGAUAUCAUC
[2]; [9]
  apparent Kd: 19.5 nM
[2]; [10]
  apparent Kd: 180 nM

## GGUGGCUGGACUGAUACCAGCCACCACCGAUAGACCACAUGAGGAUCACCCAUGUUGGGUGGCCCUUGGCAGCAGUCUAGCUGCC
[2]; [7]
  apparent Kd: 561 nM
[2]; [8]
  apparent Kd: 1240 nM

## GCAAUAACGAUUGAUACCAGCAUGUUAACAUGAGGAUCACCCAUGUUAAGGAUAACAUAAUGCCCUUGGCAGCAACGGAAAGCCG
[2]; [7]
  apparent Kd: 24.3 nM
[2]; [8]
  apparent Kd: 14 nM

## CGGCCCUCACAUGAGGAUCACCCAUGUGAUACCAGCCUGGAAACAGGCCCUUGGCAGCACAGGUCAUCAAAAGAUGACCAAGCCG
[2]; [9]
  apparent Kd: 12.5 nM
[2]; [10]
  apparent Kd: 63.9 nM

## GAUAGUUGAAGGGAUACCAGCCUGGACAUGAGGAUCACCCAUGUAGCAUGUUUGAAACUGGGCCCUUGGCAGCCCAUAUUGUGUA
[2]; [7]
  apparent Kd: 22.4 nM
[2]; [8]
  apparent Kd: 14.4 nM

## UACAGUACAACAGAUACCAGACAGUACUCUAGAUUGCAACAUGAGGAUCACCCAUGUAUAGUCCCUUGGCAGCUGUAAUGGGUGA
[2]; [7]
  apparent Kd: 180 nM
[2]; [8]
  apparent Kd: 441 nM

## ACGUCUCGUUUACUCGUGGGUUAGCUCGAUACCAGUAUUCAAACUUACCCUUGGCAGCGACAUGAGGAUCACCCAUGUGCGAAGA
[2]; [9]
  apparent Kd: 16.4 nM
[2]; [10]
  apparent Kd: 54.9 nM

## UUAAAUGUGACGGAUACCAGCGUGUUGUAGAACAUGAGGAUCACCCAUGUAGUGAUCAUGCGCCCUUGGCAGCUGGUAUGUUUGA
[2]; [7]
  apparent Kd: 379 nM
[2]; [8]
  apparent Kd: 607 nM

## GAUGAACUAUUUGAUACCAGACUACAUGAGGAUCACCCAUGUGAGUUUAUACUUCAGUCAGUCCCUUGGCAGCAAAUAGUUUAUC
[2]; [9]
  apparent Kd: 44.9 nM
[2]; [10]
  apparent Kd: 99.3 nM
